Experimental data collected from several papers.
Technique: competition with immobilised ligand
RPS6KA1 C-terminal kinase domain: Ribosomal protein S6 kinase alpha-1, C-terminal kinase domain (RPS6KA1, Homo sapiens, UniProt Q15418)
RPS6KA1 N-terminal kinase domain: Ribosomal protein S6 kinase alpha-1, N-terminal kinase domain (RPS6KA1, Homo sapiens, UniProt Q15418)

| SMILES | target | read-out | concentration | remaining binding |
| --- | --- | --- | --- | --- |
| Nc1ncc2c(n1)-c1c([nH]c3ccc(C#CC4CC4)cc13)CCCC2 | RPS6KA1 C-terminal kinase domain | binding | 1 µM | 86% |
| O=C(NCc1ncc(C(F)(F)F)cc1Cl)c1ccc2c(c1)C1(CCS(=O)(=O)CC1)[C@H](C1CC1)N2S(=O)(=O)c1ccc(F)cc1 | RPS6KA1 N-terminal kinase domain | cell-free assay | 1 µM | 100% |
| COc1ncc2cc3ccccc3nc2c1C#N | RPS6KA1 C-terminal kinase domain | cell-free assay | 5 µM | 49% |
| CN(C)c1nccc(-c2cnn3ncccc23)n1 | RPS6KA1 C-terminal kinase domain | binding | 1 µM | 100% |
| C=CC(=O)N1CCC(C(=O)NCC(=O)N2CCN(c3nc(-c4cnc(N)nc4C(F)F)nc(N4CCOCC4)n3)CC2)CC1 | RPS6KA1 N-terminal kinase domain | binding | 1 µM | 100% |
| O=C(NCCCN1CCOCC1)c1ccc(Nc2nccc(-c3cc4ccccc4s3)n2)cc1 | RPS6KA1 C-terminal kinase domain | binding | 1 µM | 54% |
| CCC(=N\O)/C(C)=C/c1ccc(F)cc1 | RPS6KA1 N-terminal kinase domain | cell-free assay | 1 µM | 100% |
| CCN1CCN(Cc2ccc(C(=O)Nc3ccc(C)c(Oc4ccc5c(c4)CC(=O)N5)c3)cc2C(F)(F)F)CC1 | RPS6KA1 C-terminal kinase domain | binding | 1 µM | 95% |
| C[C@@H]1CCN(c2nccc(-c3cnn4ncccc34)n2)C1 | RPS6KA1 C-terminal kinase domain | binding | 1 µM | 47% |
| COc1cnc(Nc2cccc(S(N)(=O)=O)c2)nc1N1CCN(c2ccccc2)CC1 | RPS6KA1 C-terminal kinase domain | binding | 1 µM | 83% |
| C[C@@H]1CN(c2cc(-c3n[nH]c4ccc(OC5(C)CC5)cc34)ncn2)C[C@H](C)O1 | RPS6KA1 N-terminal kinase domain | cell-free assay | 0.1 µM | 97% |
| O=C(c1ccc(Nc2nccc(-c3cc4ccccc4s3)n2)cc1)N1CCC(N2CCCC2)CC1 | RPS6KA1 C-terminal kinase domain | binding | 1 µM | 60% |
| O=C(NS(=O)(=O)c1ccc(NCC2CCOCC2)c([N+](=O)[O-])c1)c1ccc(N2CCN(Cc3ccc(C(F)(F)F)cc3-c3ccc(Cl)cc3)CC2)cc1Oc1cnc2[nH]ccc2c1 | RPS6KA1 N-terminal kinase domain | cell-free assay | 1 µM | 95% |
| O=C(Nc1c[nH]nc1C(=O)NC1CCNCC1)c1cc(F)cc(F)c1 | RPS6KA1 C-terminal kinase domain | binding | 1 µM | 100% |
| CNC(=O)[C@@H]1CC[C@@H](n2c(-c3ccc4cnccc4c3)nc3ccc(C(=O)NCc4cccc(C(N)=O)c4)cc32)C1 | RPS6KA1 N-terminal kinase domain | binding | 1 µM | 100% |
| O=C(c1ccc(Nc2ncc(Cl)c(-c3ccc(Cl)s3)n2)cc1)N1CCC(N2CCCC2)CC1 | RPS6KA1 C-terminal kinase domain | binding | 1 µM | 72% |
| O=C(NCC1CCOCC1)c1n[nH]cc1NC(=O)c1c(F)cccc1F | RPS6KA1 C-terminal kinase domain | binding | 1 µM | 93% |

| SMILES | target | read-out | concentration | remaining binding |
| --- | --- | --- | --- | --- |
| Cc1cnn2ncc(-c3ccnc(N(C)C)n3)c2c1 | RPS6KA1 N-terminal kinase domain | binding | 1 µM | 100% |
| FC(F)(F)Oc1cccc(-c2cnc3ccc(-c4ccncc4)nn23)c1 | RPS6KA1 C-terminal kinase domain | binding | 5 µM | 41% |
| CC(C)CC(=O)N1CCc2nc(-c3ccc(Br)cc3)nc(N(C)Cc3ccccc3)c2C1 | RPS6KA1 N-terminal kinase domain | cell-free assay | 0.1 µM | 93% |
| O=C(NCCCN1CCOCC1)c1ccc(Nc2ncc(Cl)c(-c3ccc(Cl)s3)n2)cc1 | RPS6KA1 N-terminal kinase domain | binding | 1 µM | 55% |
| CN(CCCC(F)(F)F)c1nccc(-c2cnn3ncccc23)n1 | RPS6KA1 C-terminal kinase domain | binding | 1 µM | 100% |
| C[C@@H](c1ccc(-n2cnc3c(N)ncnc32)cc1)N1CCc2nn(C)c(Cc3ccccc3)c2C1=O | RPS6KA1 C-terminal kinase domain | binding | 0.1 µM | 100% |
| O=C(c1ccc(Nc2ncc(Cl)c(-c3cc4ccccc4s3)n2)cc1)N1CCC(N2CCCC2)CC1 | RPS6KA1 C-terminal kinase domain | binding | 1 µM | 82% |
| N[C@H]1CCN(c2nccc(-c3cnn4ncccc34)n2)C1 | RPS6KA1 N-terminal kinase domain | binding | 1 µM | 100% |
| c1cncc(-c2cccc(Nc3nccc(NC4CCCCC4)n3)c2)c1 | RPS6KA1 N-terminal kinase domain | binding | 10 µM | 9.9% |
| COc1cnc(Nc2cccc(S(N)(=O)=O)c2)nc1N1CCN(c2ccccc2)C(=O)C1 | RPS6KA1 N-terminal kinase domain | binding | 1 µM | 100% |
| COc1cc(-c2cn(C3CCc4c(F)cccc4N(CC(F)(F)F)C3=O)nn2)ccc1-n1cnc(C)c1 (stereo not drawn) | RPS6KA1 C-terminal kinase domain | cell-free assay | 1 µM | 100% |
| F[C@@H]1CCN(c2nccc(-c3cnn4ncccc34)n2)C1 | RPS6KA1 N-terminal kinase domain | binding | 1 µM | 100% |
| CO[C@@H](C)c1c(Nc2ccc([C@H](N(C)C(=O)C3CCS(=O)(=O)CC3)C(F)(F)F)cc2)cnc2cc(Cl)nn12 | RPS6KA1 C-terminal kinase domain | cell-free assay | 1 µM | 91% |
| CN(c1nccc(-c2cnn3ncccc23)n1)C1CC1 | RPS6KA1 N-terminal kinase domain | binding | 1 µM | 100% |
| O=C(N1CCS(=O)(=O)CC1)N1C[C@H](c2ccc(OC(F)(F)F)cc2)C[C@H](c2nc(C3CC3)no2)C1 | RPS6KA1 C-terminal kinase domain | cell-free assay | 1 µM | 100% |
| CC1CCCN1c1nccc(-c2cnn3ncccc23)n1 (stereo not drawn) | RPS6KA1 N-terminal kinase domain | binding | 1 µM | 100% |
